According to ChEMBL document CHEMBL2203244, “Discovery and optimization of a series of 2-aminothiazole-oxazoles as potent phosphoinositide 3-kinase γ inhibitors” (Bioorg Med Chem Lett, 2012):
In brackets after ≈: the same amount, converted by molar mass.

Legend:
[1] = target: T1, Phosphatidylinositol 4,5-bisphosphate 3-kinase catalytic subunit gamma isoform (Homo sapiens, UniProt P48736); experiment: Inhibition of human PI3Kgamma using phosphatidylinositol as substrate and [33gammaP]ATP after 2 hrs by scintillation counting
In short: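 Recombinant human PI3Kγ (20 ng) incubated 2 h at 30 °C with test inhibitor or DMSO in 20 mM Tris–HCl pH 7.4, 5 mM MgCl2, 5 mM DTT, with ATP/[33P]ATP and PtdIns/PtdSer lipid vesicles as substrate. Reaction stopped with 25 mM EDTA. Product captured on phospholipid scintillant-coated plates, washed with PBS, and bound radioactivity counted by scintillation.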

[2] = target: Phosphatidylinositol 4,5-bisphosphate 3-kinase catalytic subunit gamma isoform (Mus musculus, UniProt Q9JHG7); experiment: Inhibition of PI3Kgamma in mouse RAW264.7 cells assessed as inhibition of C5a-induced PKB/Akt phosphorylation incubated for 30 mins prior to C5a-induction measured after 5 mins by immunostaining method; type: cell-based
In short: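 Raw264.7 murine macrophage-like cells seeded at 8 × 10⁶ per well, grown 24 h, switched to serum-free 0.1% BSA medium for 3 h at 37 °C. Pretreated with or without a range of inhibitor concentrations for 30 min, then stimulated with 5 nM C5a for 5 min at 37 °C. PKB/Akt phosphorylation scored as the cellular read-out.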

[3] = target: Phosphatidylinositol 4,5-bisphosphate 3-kinase catalytic subunit alpha isoform (Homo sapiens, UniProt P42336); experiment: Inhibition of human PI3Kalpha using phosphatidylinositol as substrate and [33gammaP]ATP after 2 hrs by scintillation counting
In short: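 Recombinant human PI3Kα (20 ng) incubated 2 h at 30 °C in 20 mM Tris–HCl pH 7.4, 5 mM MgCl₂, 5 mM DTT with unlabelled ATP plus [γ-³³P]ATP and lipid vesicles of PtdIns and 25 µM PtdSer (final), with inhibitor or DMSO. Stopped with 25 mM EDTA, captured on phospholipid scintillant-coated plate, PBS-washed, bound counts per second read.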

Homo sapiens = species on record: Homo sapiens; experiment: Selectivity ratio of IC50 for human PI3Kalpha to IC50 for human PI3Kgamma
In short: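 Human PI3Kα and PI3Kγ (20 ng each) assayed by the same radiometric lipid-kinase procedure: 2 h at 30 °C, pH 7.4 Tris buffer with MgCl2 and DTT, [33P]ATP and PtdIns/PtdSer vesicles, stopped with EDTA, captured on scintillant-coated plates and counted. Ratio taken as the PI3Kα IC50 divided by the PI3Kγ IC50.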

[4] = target: T1, Phosphatidylinositol 4,5-bisphosphate 3-kinase catalytic subunit gamma isoform
[5] = Permeability of the compound at pH 6.2 by PAMPA assay; type: ADME; details: read-out: permeability
In short: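 PAMPA membrane permeability measured at pH 6.2, reported as Pe in cm/s.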

[6] = Aqueous solubility of the compound; type: physicochemical; details: water (aqueous)
In short: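 Solubility determined in water.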

Sequence of Phosphatidylinositol 4,5-bisphosphate 3-kinase catalytic subunit gamma isoform (Mus musculus, UniProt Q9JHG7) (Q9JHG7 whole entry, canonical isoform): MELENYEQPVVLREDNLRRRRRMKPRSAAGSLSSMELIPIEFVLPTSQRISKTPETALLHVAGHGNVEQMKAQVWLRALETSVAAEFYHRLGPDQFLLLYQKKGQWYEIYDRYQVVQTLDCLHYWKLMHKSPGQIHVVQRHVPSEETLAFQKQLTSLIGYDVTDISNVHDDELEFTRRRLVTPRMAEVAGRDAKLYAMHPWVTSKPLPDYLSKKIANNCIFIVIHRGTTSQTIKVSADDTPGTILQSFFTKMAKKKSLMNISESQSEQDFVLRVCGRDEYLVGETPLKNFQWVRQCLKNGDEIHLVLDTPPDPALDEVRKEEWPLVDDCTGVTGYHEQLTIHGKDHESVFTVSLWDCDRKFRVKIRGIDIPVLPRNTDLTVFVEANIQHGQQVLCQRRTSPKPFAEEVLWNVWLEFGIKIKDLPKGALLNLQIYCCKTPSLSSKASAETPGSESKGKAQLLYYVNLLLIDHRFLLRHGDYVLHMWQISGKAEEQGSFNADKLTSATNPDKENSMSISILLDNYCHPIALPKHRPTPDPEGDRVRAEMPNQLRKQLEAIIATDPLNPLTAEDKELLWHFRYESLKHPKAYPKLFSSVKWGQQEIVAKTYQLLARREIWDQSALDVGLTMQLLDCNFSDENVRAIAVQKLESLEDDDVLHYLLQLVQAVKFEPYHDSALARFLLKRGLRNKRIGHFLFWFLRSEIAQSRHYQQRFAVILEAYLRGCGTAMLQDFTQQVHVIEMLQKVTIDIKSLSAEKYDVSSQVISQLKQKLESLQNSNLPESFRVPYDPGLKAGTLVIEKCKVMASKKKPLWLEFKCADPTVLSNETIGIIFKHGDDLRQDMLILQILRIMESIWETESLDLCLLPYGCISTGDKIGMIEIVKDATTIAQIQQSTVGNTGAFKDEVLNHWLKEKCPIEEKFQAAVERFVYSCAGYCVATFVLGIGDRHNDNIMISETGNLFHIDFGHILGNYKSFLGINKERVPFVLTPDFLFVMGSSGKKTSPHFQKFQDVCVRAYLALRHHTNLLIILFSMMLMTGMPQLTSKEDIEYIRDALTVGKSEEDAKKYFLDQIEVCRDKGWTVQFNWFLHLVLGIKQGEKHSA
Sequence of Phosphatidylinositol 4,5-bisphosphate 3-kinase catalytic subunit alpha isoform (P42336 whole entry, canonical isoform): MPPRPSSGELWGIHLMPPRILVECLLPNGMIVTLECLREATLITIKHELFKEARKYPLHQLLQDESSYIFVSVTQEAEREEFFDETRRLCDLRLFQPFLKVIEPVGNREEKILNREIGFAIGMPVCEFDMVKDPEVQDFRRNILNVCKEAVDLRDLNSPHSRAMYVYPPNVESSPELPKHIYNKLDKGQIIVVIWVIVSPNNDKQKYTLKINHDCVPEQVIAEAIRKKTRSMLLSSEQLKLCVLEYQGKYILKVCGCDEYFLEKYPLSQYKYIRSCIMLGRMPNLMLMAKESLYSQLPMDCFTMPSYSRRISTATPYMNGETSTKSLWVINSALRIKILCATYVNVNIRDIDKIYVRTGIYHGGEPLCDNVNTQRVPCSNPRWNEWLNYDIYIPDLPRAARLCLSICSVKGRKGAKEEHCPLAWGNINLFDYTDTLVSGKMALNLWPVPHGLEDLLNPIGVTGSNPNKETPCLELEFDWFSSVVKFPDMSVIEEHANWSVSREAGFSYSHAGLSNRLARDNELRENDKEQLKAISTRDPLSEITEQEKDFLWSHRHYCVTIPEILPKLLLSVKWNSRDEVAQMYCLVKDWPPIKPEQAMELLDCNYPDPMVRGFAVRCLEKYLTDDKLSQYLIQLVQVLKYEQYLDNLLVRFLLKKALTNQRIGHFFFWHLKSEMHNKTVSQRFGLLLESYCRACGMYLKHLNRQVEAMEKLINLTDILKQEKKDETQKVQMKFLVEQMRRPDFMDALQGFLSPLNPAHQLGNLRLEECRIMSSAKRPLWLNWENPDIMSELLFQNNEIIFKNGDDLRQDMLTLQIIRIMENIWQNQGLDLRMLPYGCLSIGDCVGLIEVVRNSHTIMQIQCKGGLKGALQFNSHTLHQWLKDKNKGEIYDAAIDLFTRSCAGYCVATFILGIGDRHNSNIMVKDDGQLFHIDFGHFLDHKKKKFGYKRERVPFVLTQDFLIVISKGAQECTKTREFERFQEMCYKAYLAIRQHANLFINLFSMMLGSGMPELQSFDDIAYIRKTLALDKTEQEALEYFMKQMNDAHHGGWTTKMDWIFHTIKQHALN
T1 sequence (P48736 whole entry, canonical isoform): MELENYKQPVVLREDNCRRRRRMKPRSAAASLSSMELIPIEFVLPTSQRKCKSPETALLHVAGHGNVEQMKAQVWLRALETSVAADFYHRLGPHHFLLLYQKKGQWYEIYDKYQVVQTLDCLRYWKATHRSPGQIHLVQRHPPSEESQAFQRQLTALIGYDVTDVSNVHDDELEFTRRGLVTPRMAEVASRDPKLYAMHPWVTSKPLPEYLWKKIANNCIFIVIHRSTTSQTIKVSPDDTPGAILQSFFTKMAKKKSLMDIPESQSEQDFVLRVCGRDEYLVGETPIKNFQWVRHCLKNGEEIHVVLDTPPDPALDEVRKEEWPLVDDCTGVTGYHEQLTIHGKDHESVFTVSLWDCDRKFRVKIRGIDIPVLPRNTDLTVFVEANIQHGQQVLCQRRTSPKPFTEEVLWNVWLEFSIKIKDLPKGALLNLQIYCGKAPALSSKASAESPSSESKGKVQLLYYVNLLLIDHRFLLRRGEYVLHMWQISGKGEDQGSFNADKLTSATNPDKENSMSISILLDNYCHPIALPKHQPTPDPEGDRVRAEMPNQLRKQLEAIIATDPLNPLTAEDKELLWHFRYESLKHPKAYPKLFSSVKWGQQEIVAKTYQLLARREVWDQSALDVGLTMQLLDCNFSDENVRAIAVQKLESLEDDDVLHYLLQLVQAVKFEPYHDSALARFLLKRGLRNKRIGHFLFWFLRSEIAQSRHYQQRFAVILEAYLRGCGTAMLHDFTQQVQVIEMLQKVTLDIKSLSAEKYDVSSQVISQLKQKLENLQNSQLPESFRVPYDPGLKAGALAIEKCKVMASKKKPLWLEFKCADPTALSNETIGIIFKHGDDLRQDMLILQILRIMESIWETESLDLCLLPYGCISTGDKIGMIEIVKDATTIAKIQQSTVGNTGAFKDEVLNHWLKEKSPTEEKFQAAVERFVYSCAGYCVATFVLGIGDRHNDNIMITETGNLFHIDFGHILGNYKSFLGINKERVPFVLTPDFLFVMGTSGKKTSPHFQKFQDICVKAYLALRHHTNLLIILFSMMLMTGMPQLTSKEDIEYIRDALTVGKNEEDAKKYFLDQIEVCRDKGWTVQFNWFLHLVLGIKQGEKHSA

Structure (SMILES)	IC50 [1] [nM]	IC50 [2] [nM]	IC50 [3] [nM]	Ratio IC50 (Homo sapiens)	IC50 [4] [nM]	Papp [5] [×10⁻⁶ cm/s]	solubility [6] [µg/mL]
CC(=O)Nc1nc(C)c(-c2cnc(CC(F)(F)F)o2)s1	10	88	43	4	–	–	–
CC(=O)Nc1nc(C)c(-c2cnc(S(C)(=O)=O)o2)s1	12	222	195	16	–	–	–
CC(=O)Nc1nc(C)c(-c2cnc(C(C)(C)O)o2)s1	25	369	–	–	–	–	–
CC(=O)Nc1nc(C)c(-c2cnc(N3CCOCC3)o2)s1	24	599	–	–	–	–	–
CC(=O)Nc1nc(C)c(-c2cnc(Sc3cccnc3)o2)s1	16	279	112	7	–	–	–
CC(=O)Nc1nc(C)c(-c2csc(Nc3cccc(C(=O)O)c3)n2)s1	–	–	–	–	5	–	–
CSc1ncc(-c2sc(NC(C)=O)nc2C)o1	22	322	–	–	–	–	–
CC(=O)Nc1nc(C)c(-c2cnc(Cc3cccc(C(=O)O)c3)o2)s1	223	> 10000	–	–	–	–	–
CC(=O)Nc1nc(C)c(-c2cnc(N3CCCC(O)C3)o2)s1 (stereo not given)	14	237	–	–	–	–	–
CC(=O)Nc1nc(C)c(-c2cnc(Nc3ccc(Cl)nc3)o2)s1	24	1040	–	–	–	–	–
CC(=O)Nc1nc(C)c(-c2cnc(N(C)C)o2)s1	46	1220	–	–	–	–	–
CC(=O)Nc1nc(C)c(-c2cnc(CO)o2)s1	161	–	–	–	–	–	–
CC(=O)Nc1nc(C)c(-c2cnc(C)o2)s1	181	–	–	–	–	–	–
CC(=O)Nc1nc(C)c(-c2cnc(Nc3cccc(C(=O)O)c3)o2)s1	12	> 10000	328	27	–	1.4	–
COc1ncc(-c2sc(NC(C)=O)nc2C)o1	250	–	–	–	–	–	–
CC(=O)Nc1nc(C)c(-c2cnc(Nc3ccc(Cl)cc3)o2)s1	346	–	–	–	–	–	–
CC(=O)Nc1nc(C)c(-c2cnc(Cc3cccnc3)o2)s1	95	–	–	–	–	–	–
CC(=O)Nc1nc(C)c(-c2cnc(-c3cccnc3)o2)s1	3	59	46	15	–	77.3	0.39 (≈ 1.3 µM)
CC(=O)Nc1nc(C)c(-c2cnc(C(C)(C)C)o2)s1	3	113	15	5	–	88.4	35.2 (≈ 126 µM)
CC(=O)Nc1nc(C)c(-c2cnc(Oc3cccnc3)o2)s1	117	1670	–	–	–	–	–
CC(=O)Nc1nc(C)c(-c2cnc(Nc3cccnc3)o2)s1	12	431	102	9	–	–	–
